{"source": "paper PMC8637822", "about": "(RSC Chemical Biology, 2021)", "key": {"[1]": {"system": "SJSA-1 cells", "experiment": "WST-1 cell proliferation assay in SJSA-1 cells", "type": "cell-based", "conditions": "Homo sapiens, SJSA-1, 24 h, read-out: GI50 growth inhibition", "method_in_brief": "(§1)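 Cells were exposed for 24 h to varying concentrations of the synthesized macrocyclic peptide MDM2 inhibitors, and proliferation was read out by the WST-1 assay. The same test was run in MDM2-dependent SJSA-1 cells and in p53-mutant SW-480 cells, the latter as a control line. A small-molecule MDM2 inhibitor served as the positive control.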"}, "[2]": {"system": "SW-480 cells", "experiment": "WST-1 cell proliferation assay in SW-480 cells", "type": "cell-based", "conditions": "p53-mutant SW-480 cells, 24 hours", "method_in_brief": "as §1"}, "[3]": {"target": "T1, MDM4 (Homo sapiens, UniProt O15151)", "T1 sequence (O15151 2-185)": "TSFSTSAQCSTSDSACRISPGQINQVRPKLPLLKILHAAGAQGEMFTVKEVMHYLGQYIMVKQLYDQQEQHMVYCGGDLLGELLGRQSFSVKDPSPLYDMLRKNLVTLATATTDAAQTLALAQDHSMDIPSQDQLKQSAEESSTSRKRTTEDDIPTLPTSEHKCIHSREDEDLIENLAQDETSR", "experiment": "TR-FRET competition", "type": "binding", "conditions": "His(96) of MDM2 replaced by proline in MDM4"}, "[4]": {"target": "MDM2 (Homo sapiens, UniProt Q00987)", "sequence (Q00987 2-188)": "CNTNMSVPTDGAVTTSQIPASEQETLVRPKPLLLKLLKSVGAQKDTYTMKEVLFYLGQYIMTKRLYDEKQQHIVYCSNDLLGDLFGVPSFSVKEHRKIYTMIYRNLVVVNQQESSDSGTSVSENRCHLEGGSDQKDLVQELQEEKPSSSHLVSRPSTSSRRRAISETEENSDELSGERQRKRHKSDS", "experiment": "TR-FRET competition", "type": "binding"}, "[5]": {"system": "SJSA-1 cells", "experiment": "SJSA-1 cellular assay", "type": "cell-based", "conditions": "tested up to 30 μM"}, "[6]": {"system": "nuclear MDM2 in SJSA-1 cells", "experiment": "MDM2 immunofluorescence", "type": "cell-based", "conditions": "4 hours"}}, "note": "Where a SMILES comes first, the peptide text is derived from it. Bridges are numbered along the chain shown (N, C = ends). [ ]: non-standard residue; d: D form. Bip = N[C@@H](Cc1ccc(-c2ccccc2)cc1)C(=O)O; NMeS = CN[C@@H](CO)C(=O)O", "data": [{"smiles": "COc1cc2c(cc1OC(C)C)[C@H](c1ccc(Cl)cc1)N(c1ccc(N(C)C[C@H]3CC[C@H](N4CCN(C)C(=O)C4)CC3)cc1)C(=O)C2", "note": "[CGM097]", "values": [{"measurement": "GI50", "setting": "[1]", "result": "~1000", "unit": "nM"}]}, {"smiles": "CC(=O)N[C@@H](CSSC[C@H](N)C(=O)NCCOCCOCC(=O)NCCOCCOCC(=O)N[C@H]1CCCCNC(=O)CC[C@@H](C(N)=O)NC(=O)[C@H](CCCNC(=N)N)NC(=O)[C@@H](CCCNC(=N)N)NC(=O)[C@H](CCCNC(=N)N)NC(=O)[C@@H](CCCNC(=N)N)NC(=O)[C@H](CCCNC(=N)N)NC(=O)[C@@H](CCCNC(=N)N)NC(=O)[C@H](CCCNC(=N)N)NC(=O)[C@@H](CCCNC(=N)N)NC(=O)[C@H](CCCNC(=N)N)NC(=O)[C@@H](CCCNC(=N)N)NC1=O)C(=O)NCCCC[C@H](NC(=O)CNC(=O)[C@@H]1CSCC(=O)N[C@@H](Cc2ccccc2)C(=O)N[C@@H](CO)C(=O)N[C@@H](CC(=O)O)C(=O)N(C)[C@@H](CO)C(=O)N[C@@H](CO)C(=O)N[C@@H](CO)C(=O)N[C@@H](C(C)C)C(=O)N2CCC[C@H]2C(=O)N[C@@H](CC(N)=O)C(=O)N[C@@H](Cc2ccc(-c3ccccc3)cc2)C(=O)N[C@@H](Cc2ccc(-c3ccccc3)cc2)C(=O)N[C@@H](CCCNC(=N)N)C(=O)N[C@@H](CC(N)=O)C(=O)N1)C(N)=O", "note": "[CMR19-cR10]", "values": [{"measurement": "growth inhibitory effect", "setting": "[2]", "result": "no growth inhibition"}]}, {"smiles": "CC(C)[C@@H]1NC(=O)[C@H](CO)NC(=O)[C@H](CO)NC(=O)[C@H](CO)N(C)C(=O)[C@H](CC(=O)O)NC(=O)[C@H](CO)NC(=O)[C@H](Cc2ccccc2)NC(=O)CSC[C@@H](C(=O)NCC(N)=O)NC(=O)[C@H](CC(N)=O)NC(=O)[C@H](CCCNC(=N)N)NC(=O)[C@H](Cc2ccc(-c3ccccc3)cc2)NC(=O)[C@H](Cc2ccc(-c3ccccc3)cc2)NC(=O)[C@H](CC(N)=O)NC(=O)[C@@H]2CCCN2C1=O", "note": "[CMR19] ({CH2CO}-FSD[NMeS]SSVPN[Bip][Bip]RNCG-NH2; thioether N-14)", "values": [{"measurement": "loss in affinity for MDM4 versus MDM2", "setting": "[3]", "result": "more than thousand fold loss in affinity"}, {"measurement": "IC50", "setting": "[4]", "result": 0.18, "unit": "nM"}, {"measurement": "Ki", "setting": "[4]", "result": 0.15, "unit": "nM"}, {"measurement": "cytotoxic response on SJSA-1 cells", "setting": "[5]", "result": "did not observe any cytotoxic response"}]}, {"smiles": "CC(C)[C@@H]1NC(=O)[C@H](CO)NC(=O)[C@H](CO)NC(=O)[C@H](CO)N(C)C(=O)[C@H](CC(=O)O)NC(=O)[C@H](CO)NC(=O)[C@H](Cc2ccccc2)NC(=O)CSC[C@@H](C(=O)NCC(N)=O)NC(=O)[C@H](CC(N)=O)NC(=O)[C@H](CCCNC(=N)N)NC(=O)[C@H](C)NC(=O)[C@H](Cc2ccc(-c3ccccc3)cc2)NC(=O)[C@H](CC(N)=O)NC(=O)[C@@H]2CCCN2C1=O", "note": "[MMS95] ({CH2CO}-FSD[NMeS]SSVPN[Bip]ARNCG-NH2; thioether N-14)", "values": [{"measurement": "IC50", "setting": "[4]", "result": "> 10000", "unit": "nM"}, {"measurement": "binding to MDM2 in the TR-FRET assay", "setting": "[4]", "result": "no binding"}, {"measurement": "concentration-dependent enrichment of nuclear MDM2 (quantified fluorescence)", "setting": "[6]; 0.4-10 µM", "result": "does not"}, {"measurement": "enrichment of MDM2 in the nuclei compared to the DMSO control", "setting": "[6]; 37 °C, immunofluorescence", "result": "did not result in increased nuclear staining"}]}]}
